Assay outcomes deposited in PubChem BioAssay by several laboratories.
In the library only some 1.4% were active in any assay of this set; here they are far more common.
HNF4A DNA FP: change in binding of human HNF4 alpha to DNA; activity change, % at 10 µM; HNF4a-FITC DNA binding, fluorescence polarization, 1 h; 360,000 compounds, 0.3% hits; P41235; in the data active means activity change above about 30%, passing the limit was not always enough
Target sequence (P41235 whole entry, looked up): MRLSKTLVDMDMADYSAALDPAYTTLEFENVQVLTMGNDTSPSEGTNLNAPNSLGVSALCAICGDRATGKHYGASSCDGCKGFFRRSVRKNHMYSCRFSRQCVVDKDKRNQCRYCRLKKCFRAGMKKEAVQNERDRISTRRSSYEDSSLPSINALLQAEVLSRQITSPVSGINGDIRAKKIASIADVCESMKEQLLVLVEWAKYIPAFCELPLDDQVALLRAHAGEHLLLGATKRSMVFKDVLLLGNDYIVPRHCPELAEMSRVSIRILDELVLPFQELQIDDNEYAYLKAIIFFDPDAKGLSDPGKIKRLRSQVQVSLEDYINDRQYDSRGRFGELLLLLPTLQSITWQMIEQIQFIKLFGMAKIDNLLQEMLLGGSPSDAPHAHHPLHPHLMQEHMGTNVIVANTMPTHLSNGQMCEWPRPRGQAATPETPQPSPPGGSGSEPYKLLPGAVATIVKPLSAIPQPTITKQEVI
CSN inh: inhibitors of human CSN-mediated cullin deneddylation. Purified CSN, SCF-Nedd8-OG deneddylation, fluorescence polarization. inhibition, % at 12.5 µM. 360,000 compounds, 0.38% hits. AID 651999;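 active means pattern-corrected inhibition above about 35%, with an unprinted fluorescence ratio check between 0.5 and 1.5, limit read from the data, passing the limit was not always enough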
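Assay system: HEK293T-derived human Csn5 enzyme; quantity: 0.24 nM enzyme; medium: Tris/NaCl/DTT buffer, pH 7.5; also added: substrate SCFSkp2-Nedd8OG, 10 nM; doses: 12.5 µM compound; schedule: 90 min reaction at room temperature; signal: FP; read-out: % inhibition of substrate cleavage by Csn5; benchmarks: substrate-only high control, full reaction low control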
IDE act: activators of human insulin-degrading enzyme in cells | HEK cells, FAbeta-B cleavage, fluorescence polarization; 0% vehicle, 100% cell-free pure enzyme wells | P14735 | AID 493087 | 340,000 compounds, 0.073% hits | activation, % at 5.96 µM;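 active means activation above the mean of all tested compounds plus 3 SD, set per screening campaign, cut at about 17% in these data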
TPT1 inh: C. albicans TPT1 enzyme inhibition. 300,000 compounds, 0.81% hits. inhibition, % at 5 µM. recombinant caTPT1, FP RNA substrate dephosphorylation. AID 1962;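 active means inhibition above the mean of all tested compounds plus 3 SD, set per screening campaign, cut at about 24% in these data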
IDE cell inh: cellular human IDE inhibition | inhibition, % at 5.59 µM | HEK cells, FAbetaB cleavage, fluorescence polarization | P14735 | 320,000 compounds, 0.41% hits;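 active means percent inhibition above the average of all tested compounds plus 3 SD, set per screening campaign, cut at about 16% in these data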;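 further: IDE supplied by intact live HEK cells; FP after avidin binding of uncleaved biotin substrate so inhibition keeps polarization high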
Large screens that a line does not name were inactive.

COc1cccc2c1C(=O)c1c(O)c3c(c(O)c1C2=O)C[C@@](O)(C(=O)CO)C[C@@H]3O[C@H]1C[C@H](N)[C@@H](O)[C@H](C)O1	none
COc1cccc(CN2CC(C(=O)NCCc3ccc(C)o3)CCC2=O)c1 (stereo not drawn)	none (no result: TPT1 inh, IDE cell inh)
C[C@@H]1CN([C@H](C)CO)C(=O)CCCn2cc(nn2)CO[C@H]1CN(C)C(=O)c1ccccc1	none (no result: IDE act, TPT1 inh, IDE cell inh)
COc1cccc(OC)c1NC(=O)C1CCCN1C(=O)Nc1ccccc1F (stereo not drawn)	none (no result: TPT1 inh, IDE cell inh)
COc1ccc(-n2nc3c(N4CCC(C(=O)NCc5ccccc5C)CC4)nnc(C)c3c2C)cc1	CSN inh 117
Cc1ccc2c(c1)[nH]c1c(N3CCN(Cc4ccccc4)CC3)ncnc12	none
CC(C)NC(=S)N/N=C/c1sc(N2CCCCC2)nc1-c1cccs1	HNF4A DNA FP 41
COCCN(C(=O)c1cc(-c2ccco2)nc2ccccc12)c1c(N)n(Cc2ccccc2)c(=O)[nH]c1=O	CSN inh 37 (no result: TPT1 inh)
COc1ccc2cc(C(=O)Nc3ccc(F)cc3)sc(=O)c2c1OC	CSN inh 40.8
Cc1ccc(S(=O)(=O)N2[C@@H](c3ccc(C(C)(C)C)cc3)C(C(=O)O)=CC[C@H]2c2ccc(Cl)c(Cl)c2)cc1	none (no result: TPT1 inh)
O=S(=O)(c1ccc(Br)s1)N1CCN(c2ccccc2)CC1	HNF4A DNA FP 32
COc1ccc(N=C2NC(=O)/C(=C/C=C/c3ccccc3)S2)cc1	none
CCOC(=O)Cc1csc(SCC(=O)Nc2sc3c(c2C(N)=O)CCC3)n1	CSN inh 37
Cc1csc(NC(=O)c2cc(-c3ccco3)nc3ccccc23)n1	CSN inh 45.8
O=C(NC(=S)Nc1ccccn1)c1cncc(Br)c1	HNF4A DNA FP 66
NC(=Nc1ccc(Br)cc1)c1ccccc1	none
Cc1ccc2nc(-c3ccc(Cl)cc3)c(Cc3ccccn3)n2c1	none (no result: IDE act, TPT1 inh, IDE cell inh)
COCC(=O)Nc1ccc([N+](=O)[O-])cc1C	none
CC(=O)N1CCc2ccc([N+](=O)[O-])cc21	none (no result: TPT1 inh, IDE cell inh)
O=[N+]([O-])c1ccc(-c2cn(-c3ccc(Cl)cc3)cn2)cc1	HNF4A DNA FP 40.1 (no result: IDE act, TPT1 inh, IDE cell inh)
COc1ccc(NC(=O)CN(C)S(=O)(=O)c2ccccc2)c([N+](=O)[O-])c1	HNF4A DNA FP 39
CC(C)N1C(=O)S/C(=C/c2ccc(Sc3nc4ccccc4[nH]3)o2)C1=O	HNF4A DNA FP 88
CCCCn1c(NC(=O)c2ccc(F)cc2)c(C#N)c2nc3ccccc3nc21	TPT1 inh 80.5 (no result: HNF4A DNA FP, CSN inh, IDE act)
CN(CC(=O)Nc1ccc(F)cc1)C(=O)COC(=O)c1cc(Br)c(Br)s1	none (no result: TPT1 inh, IDE cell inh)
C/C=C/c1ccc(O)c(OC)c1	none
CCCCNC(=O)C1C(c2ccccc2)=Nc2ccccc2N1C(=O)c1ccc(C)cc1 (stereo not drawn)	none (no result: IDE act, TPT1 inh, IDE cell inh)
C#CCOCCOCCOCCNc1nc(N2CCN(C(=O)CCCCCCCCCCNC(=O)[C@H]([C@@H](C)CC)n3cc(CCCCCN)nn3)CC2)nc(N2CCN(C(=O)CCCCCCCCCCNC(=O)[C@@H]([C@H](C)O)n3cc(C)nn3)CC2)n1	IDE act 39
CSc1cccc(-c2nnc(NC(=O)c3cccc(N4C(=O)CCC4=O)c3)o2)c1	none
OC(COCc1ccccc1)CN1CCCC1 (stereo not drawn)	CSN inh 37.1
CSCCC(C(=O)Nc1c(C)cccc1C)N1CCN(C/C=C/c2ccccc2)CC1 (stereo not drawn)	none (no result: IDE act, TPT1 inh, IDE cell inh)
Cc1ccc(S(=O)(=O)N2[C@@H](c3ccc(Cl)cc3)C(C(=O)OC(C)(C)C)=CC[C@H]2c2ccc(Cl)c(Cl)c2)cc1	CSN inh 144.0 (no result: IDE act, TPT1 inh, IDE cell inh)
CC(C)CN(C(=O)CN1CCc2ccccc21)c1c(N)n(CC(C)C)c(=O)[nH]c1=O	HNF4A DNA FP 32.2
COc1cccc(O)c1CN1CCC(n2nccc2NC(=O)c2ccc3c(c2)OCO3)CC1	none
O=C(Nc1nccs1)c1cnc2sccn2c1=O	none (no result: IDE act, TPT1 inh, IDE cell inh)
Cc1ccc2nc(N(CCN(C)C)C(=O)C3CCN(S(=O)(=O)c4cccs4)CC3)sc2c1	none (no result: IDE act, TPT1 inh, IDE cell inh)
CCCc1c(C)[nH]c2ccc(C(=O)O)cc2c1=S	CSN inh 48 (no result: TPT1 inh, IDE cell inh)
CCc1ccc2c(CN3CCC(C(=O)OC)CC3)cc(=O)oc2c1	HNF4A DNA FP 84
COC(=O)c1ccc(N2NC(=O)/C(=C/c3ccc(-c4ccc(Cl)c(C(=O)O)c4)o3)C2=O)cc1	none (no result: TPT1 inh, IDE cell inh)
CCOC(=O)c1ccc(-n2cnc(-c3ccc([N+](=O)[O-])cc3)c2)cc1	none (no result: IDE act, TPT1 inh, IDE cell inh)
O=C(COc1ccc2c(-c3ccccc3)cc(=O)oc2c1)Nc1ccc(CN2CCOCC2)cc1	none
CCc1ccc(/C(C)=N/NC(=O)CNC(=O)/C=C/c2ccco2)cc1	CSN inh 37.6
O=c1nc(Oc2ccccc2)nc2ncccn12	none (no result: IDE act, TPT1 inh, IDE cell inh)
Cc1cc(C)cc(NC(=O)c2cc(S(=O)(=O)N3CCCC3)cn2C)c1	HNF4A DNA FP 53
N#CCSc1ncnc2sc3c(c12)CCC3	CSN inh 38.0
CCCCn1c(O)c(N=Nc2ccccc2O)c2ccccc21	HNF4A DNA FP 84 (no result: TPT1 inh)
Cc1cc(NS(=O)(=O)c2ccc(Nc3nc(-c4sc(N)nc4C)cs3)cc2)no1	CSN inh 73.0
Cc1ccc2sc(N(CCCN(C)C)C(=O)c3ccc(Br)s3)nc2c1C	IDE act 18
O=C(NCc1ccco1)c1cccc2c1C(=O)c1ccc(N3CCC(N4CCCCC4)CC3)cc1S2(=O)=O	CSN inh 39 (no result: IDE act, TPT1 inh, IDE cell inh)
COc1cc(/C=N/NC(=O)c2ccccc2O)ccc1OCC(=O)Nc1ccccc1	CSN inh 48.6
COc1ccc(CN2C(=O)c3ccccc3C2c2nnnn2-c2ccc3c(c2)OCCO3)cc1OC (stereo not drawn)	none (no result: IDE act, TPT1 inh, IDE cell inh)
O=C(O)c1ccccc1NC(=O)C(Cc1ccccc1)N1C(=O)c2ccccc2C1=O (stereo not drawn)	none
O=c1c2ccccc2sn1-c1cc(S(=O)(=O)N2CCOCC2)ccc1N1CCCC1	IDE cell inh 51.3
COCCNC(=O)C1(C)CCCN(CCS(=O)(=O)c2ccc(C)cc2)C1 (stereo not drawn)	none (no result: IDE act, TPT1 inh, IDE cell inh)
Cc1noc(/C=C/c2ccc(-c3ccccc3Cl)o2)c1[N+](=O)[O-]	TPT1 inh 137.5
Cc1nc2ccccc2n1-c1ccccc1	none
CC(=O)Nc1cccc(NC(=O)C(=O)c2cn(CC(=O)N3CCCC3)c3ccccc23)c1	none (no result: IDE act, TPT1 inh, IDE cell inh)
O=C(COc1ccc2c(-c3ccccc3)cc(=O)oc2c1)Nc1ccc(CCO)cc1	CSN inh 66
O=[N+]([O-])c1ccc(N/N=C/c2sc(N3CCOCC3)nc2-c2ccccc2)c(S(=O)(=O)Nc2ccc(Cl)cc2)c1	HNF4A DNA FP 59 (no result: TPT1 inh, IDE cell inh)
CNC(=S)N(Cc1cccs1)Cc1cc2cc(OC)ccc2[nH]c1=O	IDE act 34
COc1ccc(C2(CO)OC(CO)C(O)C2O)cc1 (stereo not drawn)	none (no result: TPT1 inh, IDE cell inh)
